Calls of active or inactive are those of the source. The calls are words filed in the database; no cut-off is given here.
Assays:
[1] = target: T1, Nucleotide-binding oligomerization domain-containing protein 1 (Homo sapiens, UniProt Q9Y239); assay: Agonist activity at human NOD-1 expressed in human HEK293 cells assessed as NF-kappaB induction by spectrophotometric analysis; assay type: functional, cell-based
T1 sequence (Q9Y239 whole entry): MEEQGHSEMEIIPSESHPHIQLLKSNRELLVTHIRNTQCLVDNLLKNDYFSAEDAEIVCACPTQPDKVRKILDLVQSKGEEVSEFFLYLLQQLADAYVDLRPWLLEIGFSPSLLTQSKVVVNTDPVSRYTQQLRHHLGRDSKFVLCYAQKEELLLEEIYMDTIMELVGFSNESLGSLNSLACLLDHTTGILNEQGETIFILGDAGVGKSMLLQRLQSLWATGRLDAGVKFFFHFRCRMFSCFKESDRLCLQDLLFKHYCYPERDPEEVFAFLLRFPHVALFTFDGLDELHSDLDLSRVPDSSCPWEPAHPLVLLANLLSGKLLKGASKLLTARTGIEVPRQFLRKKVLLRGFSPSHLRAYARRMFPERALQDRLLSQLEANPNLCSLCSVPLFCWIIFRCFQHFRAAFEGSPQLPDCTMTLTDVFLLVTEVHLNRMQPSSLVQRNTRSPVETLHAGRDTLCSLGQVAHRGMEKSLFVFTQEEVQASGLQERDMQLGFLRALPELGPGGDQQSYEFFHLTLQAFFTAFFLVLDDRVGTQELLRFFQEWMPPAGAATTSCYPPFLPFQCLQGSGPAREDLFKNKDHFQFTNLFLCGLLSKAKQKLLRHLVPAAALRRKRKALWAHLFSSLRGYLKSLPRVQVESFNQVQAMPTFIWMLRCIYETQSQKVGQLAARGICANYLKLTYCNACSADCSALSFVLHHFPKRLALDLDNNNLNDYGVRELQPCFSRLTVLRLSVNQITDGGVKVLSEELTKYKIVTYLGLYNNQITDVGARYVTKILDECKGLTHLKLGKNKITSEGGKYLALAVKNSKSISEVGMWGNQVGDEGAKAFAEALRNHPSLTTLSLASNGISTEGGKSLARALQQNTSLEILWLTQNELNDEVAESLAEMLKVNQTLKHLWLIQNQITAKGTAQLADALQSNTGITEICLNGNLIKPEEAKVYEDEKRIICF
Procedure, shortened: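 HEK-Blue cells (HEK293 stably transfected with human Nod1 and an NF-κB/AP-1-inducible secreted alkaline phosphatase reporter) were kept in selection medium with zeocin and normocin. Cells at ~10^5 cells/mL were grown to confluency and then given graded compound concentrations. Supernatant sAP was read spectrophotometrically at 620 nm with an alkaline phosphatase-specific chromogen.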

[2] = tested on: PBMC; assay: Upregulation of interleukin 6 in human PBMC at 20 ug/ml after 2 hrs; assay type: functional
Procedure, shortened: (§1)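 PBMCs were isolated from fresh heparin-anticoagulated human blood and stimulated with compound at 20 μg/mL for 2 h. Total RNA was extracted from treated and negative-control PBMC samples for transcriptomal profiling.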

[3] = tested on: PBMC; assay: Downregulation of interleukin 1RAPL1 in human PBMC at 20 ug/ml after 2 hrs; assay type: functional; procedure, shortened: as §1
[4] = tested on: PBMC; assay: Upregulation of interleukin 1B in human PBMC at 20 ug/ml after 2 hrs; assay type: functional; procedure, shortened: as §1
[5] = tested on: PBMC; assay: Upregulation of interleukin 17RD in human PBMC at 20 ug/ml after 2 hrs; assay type: functional; procedure, shortened: as §1
[6] = tested on: PBMC; assay: Upregulation of interleukin 1F5 in human PBMC at 20 ug/ml after 2 hrs; assay type: functional; procedure, shortened: as §1
[7] = tested on: PBMC; assay: Upregulation of interleukin 3 in human PBMC at 20 ug/ml after 2 hrs; assay type: functional; procedure, shortened: as §1
[8] = Upregulation of p38 MAPK expression in human […] by flow cytometry; assay type: functional, cell-based
Procedure, shortened: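 Fresh heparinized human whole blood was incubated with graded compound concentrations diluted in saline for 15 min at 37°C. Erythrocytes were lysed and leukocytes fixed in one step, then permeabilized in ice-cold methanol for 30 min. Cells were stained 60 min with PE anti-phospho-p38MAPK (pT180/pY182) or a PE IgG1 κ isotype control. Flow cytometry acquired 20,000 gated events.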

[9] = target: Triggering receptor expressed on myeloid cells 1 (Homo sapiens) (UniProt Q9NP99); assay: Induction of TREM-1-mediated activation of IL12 signalling and production in human PBMC at 20 ug/ml; procedure, shortened: as §1
Triggering receptor expressed on myeloid cells 1 (Homo sapiens), sequence (Q9NP99 whole entry, looked up): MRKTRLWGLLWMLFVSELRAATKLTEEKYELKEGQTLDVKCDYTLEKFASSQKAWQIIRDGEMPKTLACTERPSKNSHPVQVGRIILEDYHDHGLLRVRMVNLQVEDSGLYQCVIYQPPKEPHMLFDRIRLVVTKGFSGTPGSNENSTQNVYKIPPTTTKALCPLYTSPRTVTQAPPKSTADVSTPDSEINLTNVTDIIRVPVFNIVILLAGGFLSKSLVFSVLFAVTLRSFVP

[10] = tested on: PBMC; assay: Upregulation of interleukin 19 in human PBMC at 20 ug/ml after 2 hrs; assay type: functional; procedure, shortened: as §1
[11] = tested on: PBMC; assay: Upregulation of interleukin 20 in human PBMC at 20 ug/ml after 2 hrs; assay type: functional; procedure, shortened: as §1
[12] = Upregulation of CD11b expression in human […] by flow cytometry; assay type: functional, cell-based
Procedure, shortened: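 Fresh anticoagulated human whole blood was incubated with graded compound dilutions for 1 h at 37°C, with saline negative controls. Samples were chilled 15 min, then stained with anti-CD11b/Mac-1 on ice for 30 min so only surface CD11b was labelled. Erythrocytes were lysed and leukocytes fixed, then washed. Flow cytometry in single-color PE mode acquired 20,000 gated events.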

[13] = target: Triggering receptor expressed on myeloid cells 1 (Homo sapiens) (UniProt Q9NP99); assay: Induction of TREM-1-mediated dendritic cell maturation in human PBMC at 20 ug/ml; procedure, shortened: as §1
[14] = tested on: PBMC; assay: Upregulation of interleukin 1RN in human PBMC at 20 ug/ml after 2 hrs; assay type: functional; procedure, shortened: as §1
[15] = target: Triggering receptor expressed on myeloid cells 1 (Homo sapiens) (UniProt Q9NP99); assay: Induction of TREM-1-mediated activation of IL-9 signalling pathway in human PBMC at 20 ug/ml; procedure, shortened: as §1
[16] = tested on: PBMC; assay: Upregulation of interleukin 22 in human PBMC at 20 ug/ml after 2 hrs; assay type: functional; procedure, shortened: as §1
[17] = tested on: PBMC; assay: Upregulation of interleukin 1F9 in human PBMC at 20 ug/ml after 2 hrs; assay type: functional; procedure, shortened: as §1
[18] = target: Triggering receptor expressed on myeloid cells 1 (Homo sapiens) (UniProt Q9NP99); assay: Induction of TREM-1-mediated activation of communication between innate and adaptive immune cells in human PBMC at 20 ug/ml; assay type: cell-based; procedure, shortened: as §1
[19] = tested on: PBMC; assay: Downregulation of interleukin 22RA1 in human PBMC at 20 ug/ml after 2 hrs; assay type: functional; procedure, shortened: as §1
[20] = tested on: PBMC; assay: Downregulation of interleukin 8RB in human PBMC at 20 ug/ml after 2 hrs; assay type: functional; procedure, shortened: as §1
[21] = target: Triggering receptor expressed on myeloid cells 1 (Homo sapiens) (UniProt Q9NP99); assay: Induction of TREM-1-mediated activation of IL-10 signalling pathway in human PBMC at 20 ug/ml; procedure, shortened: as §1
[22] = target: Triggering receptor expressed on myeloid cells 1 (Homo sapiens) (UniProt Q9NP99); assay: Induction of TREM-1-mediated activation of TNFR2 signalling pathway in human PBMC at 20 ug/ml; procedure, shortened: as §1
[23] = target: Triggering receptor expressed on myeloid cells 1 (Homo sapiens) (UniProt Q9NP99); assay: Induction of TREM-1-mediated activation of PPAR signalling pathway in human PBMC at 20 ug/ml; procedure, shortened: as §1
[24] = tested on: PBMC; assay: Upregulation of interleukin 2RA in human PBMC at 20 ug/ml after 2 hrs; assay type: functional; procedure, shortened: as §1
[25] = tested on: PBMC; assay: Upregulation of interleukin 12B in human PBMC at 20 ug/ml after 2 hrs; assay type: functional; procedure, shortened: as §1
[26] = target: Triggering receptor expressed on myeloid cells 1 (Homo sapiens) (UniProt Q9NP99); assay: Induction of TREM-1-mediated T-helper cell differentiation in human PBMC at 20 ug/ml; assay type: cell-based; procedure, shortened: as §1
[27] = tested on: PBMC; assay: Upregulation of interleukin 17A in human PBMC at 20 ug/ml after 2 hrs; assay type: functional; procedure, shortened: as §1
[28] = target: Triggering receptor expressed on myeloid cells 1 (Homo sapiens) (UniProt Q9NP99); assay: Induction of TREM-1-mediated activation of NF-kappaB signalling pathway in human PBMC at 20 ug/ml; procedure, shortened: as §1
[29] = tested on: PBMC; assay: Upregulation of interleukin 10 in human PBMC at 20 ug/ml after 2 hrs; assay type: functional; procedure, shortened: as §1
[30] = tested on: PBMC; assay: Upregulation of interleukin 1F10 in human PBMC at 20 ug/ml after 2 hrs; assay type: functional; procedure, shortened: as §1
[31] = tested on: PBMC; assay: Upregulation of interleukin 18 in human PBMC at 20 ug/ml after 2 hrs; assay type: functional; procedure, shortened: as §1
[32] = target: Triggering receptor expressed on myeloid cells 1 (Homo sapiens) (UniProt Q9NP99); assay: Induction of TREM-1-mediated activation of IL-6 signaling pathway in human PBMC at 20 ug/ml; procedure, shortened: as §1
[33] = target: Triggering receptor expressed on myeloid cells 1 (Homo sapiens) (UniProt Q9NP99); assay: Induction of TREM-1-mediated activation of p38 MAPK signalling pathway in human PBMC at 20 ug/ml; procedure, shortened: as §1
[34] = tested on: PBMC; assay: Downregulation of interleukin 1RAP in human PBMC at 20 ug/ml after 2 hrs; assay type: functional; procedure, shortened: as §1
[35] = tested on: PBMC; assay: Upregulation of interleukin 1alpha in human PBMC at 20 ug/ml after 2 hrs; assay type: functional; procedure, shortened: as §1
[36] = target: Triggering receptor expressed on myeloid cells 1 (Homo sapiens) (UniProt Q9NP99); assay: Induction of TREM-1-mediated activation of IRF by cytosolic pattern recognition receptors in human PBMC at 20 ug/ml; procedure, shortened: as §1
[37] = tested on: PBMC; assay: Upregulation of interleukin 24 in human PBMC at 20 ug/ml after 2 hrs; assay type: functional; procedure, shortened: as §1
[38] = target: Triggering receptor expressed on myeloid cells 1 (Homo sapiens) (UniProt Q9NP99); assay: Induction of TREM-1-mediated LXR/RXR activation in human PBMC at 20 ug/ml; procedure, shortened: as §1
[39] = tested on: PBMC; assay: Downregulation of interleukin 31RA in human PBMC at 20 ug/ml after 2 hrs; assay type: functional; procedure, shortened: as §1
[40] = tested on: PBMC; assay: Upregulation of interleukin 8 in human PBMC at 20 ug/ml after 2 hrs; assay type: functional; procedure, shortened: as §1

CCCCCCCCCCCC(=O)N[C@H](CCC(=O)NCCCCCN)C(=O)O
EC50 [1]: > 100 nM

CCCCCCCCCCCOC(=O)[C@H](N)CCC(=O)NC(CCCC(N)C(=O)O)C(=O)O (some centres not stated)
EC50 [1]: 0.066 nM

CCCCCCCCCCCC(=O)N[C@H](CCC(=O)N[C@H](CCCCN)C(=O)O)C(=O)O
EC50 [1]: > 100 nM

CCCCCCCCCCCCN(CCCCCCCCCCCC)[C@H](CCC(=O)NC(CCCC(N)C(=O)O)C(=O)O)C(=O)O (some centres not stated)
fold change (FC) [2]: 29.54 | fold change (FC) [3]: 2.06 | fold change (FC) [4]: 4.14 | fold change (FC) [5]: 3.17 | fold change (FC) [6]: 3.15 | fold change (FC) [7]: 5.99 | Activity [8]: Dose-dependent effect | Activity [9]: Active | fold change (FC) [10]: 30.39 | fold change (FC) [11]: 4 | Activity [12]: Dose-dependent effect | Activity [13]: Active | fold change (FC) [14]: 4.94 | Activity [15]: Active | fold change (FC) [16]: 3.87 | fold change (FC) [17]: 11.1 | Activity [18]: Active | EC50 [1]: 0.0015 nM | fold change (FC) [19]: 3.69 | fold change (FC) [20]: 2.75 | Activity [21]: Active | Activity [22]: Active | Activity [23]: Active | fold change (FC) [24]: 3.57 | fold change (FC) [25]: 6.13 | Activity [26]: Active | fold change (FC) [27]: 10.56 | Activity [28]: Active | fold change (FC) [29]: 3.62 | fold change (FC) [30]: 2.05 | fold change (FC) [31]: 2.03 | Activity [32]: Active | Activity [33]: Active | fold change (FC) [34]: 2.02 | fold change (FC) [35]: 14.34 | Activity [36]: Active | fold change (FC) [37]: 3.41 | Activity [38]: Active | fold change (FC) [39]: 4.05 | fold change (FC) [40]: 2.29

CCCCCCCCCCCC(=O)N[C@H](CCC(=O)NC(CCCC(N)C(=O)O)C(=O)O)C(=O)O (some centres not stated)
Activity [8]: Dose-dependent effect | Activity [12]: Dose-dependent effect | EC50 [1]: 0.027 nM

CCCCCCCCCCCOC(=O)[C@@H](CCC(=O)NC(CCCC(N)C(=O)O)C(=O)O)NC(=N)N (some centres not stated)
EC50 [1]: 0.238 nM

— ChEMBL document CHEMBL1687899, “Structure-activity relationships in nucleotide oligomerization domain 1 (Nod1) agonistic γ-glutamyldiaminopimelic acid derivatives” (J Med Chem, 2011)
